One series concerns the target Acetylcholinesterase (Homo sapiens, UniProt P22303). Nature of the series: Inhibition of recombinant human AChE using acetylthiocholineiodide as substrate preincubated for 20 mins followed by substrate addition by Ellman's method. In short, it runs like this: (§1)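 Enzyme was 0.02 U/mL human recombinant AChE or human serum BChE. Non-enzymatic hydrolysis was corrected. IC50 came from a % inhibition vs log[I] regression. Selectivity = IC50 hBChE/IC50 hAChE. Mean ± SEM of ≥2 experiments, each in duplicate/triplicate.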

Series [1] can be described thus: Permeability of the compound in PBS/EtOH buffer (70:30) by PAMPA-BBB assay. Format: ADME. Conditions: read-out: permeability. Summed up: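 PAMPA-BBB permeability, reported as Pe in 10⁻⁶ cm s⁻¹, with CNS+ defined as Pe > 5.1. Mean ± SD of three experiments, each in triplicate.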
In general terms: PAMPA measures passive passage across an artificial lipid membrane.

Series [2] is described as follows: Selectivity index, ratio of IC50 for human serum BChE using butyrylthiocholineiodide as substrate to IC50 for recombinant human AChE using acetylthiocholine iodide as substrate. Summed up:
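Ellman spectrophotometric assay in 0.1 M phosphate buffer, pH 8.0, with 340 μM DTNB. Enzyme was 0.02 U/mL human recombinant AChE or human serum BChE. […] Then 550 μM ATCh or BTCh was added, and A412 was followed for 210 s. Non-enzymatic hydrolysis was corrected. IC50 came from a % inhibition vs log[I] regression. Selectivity = IC50 hBChE/IC50 hAChE. Mean ± SEM of ≥2 experiments, each in duplicate/triplicate.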

A short description of series [3]: Antioxidant activity assessed as DPPH radical scavenging activity incubated for 30 mins under dark condition by UV-Vis spectrophotometric analysis. Format: functional.
The target in series [4] is Beta-secretase 1 (Homo sapiens) (UniProt P56817). Nature of the series: Inhibition of recombinant human BACE-1 at 1 uM using methoxycoumarin-Ser-Glu-Val-Asn-Leu-Asp-Ala-Glu-Phe-Lys-dinitrophenyl as substrate preincubated for 1 hr followed by substrate addition and measured after 15 mins by fluorescence based assay relative to control. The settings on record: time 75.0 min.
Sequence of Beta-secretase 1 (Homo sapiens) (P56817 whole entry): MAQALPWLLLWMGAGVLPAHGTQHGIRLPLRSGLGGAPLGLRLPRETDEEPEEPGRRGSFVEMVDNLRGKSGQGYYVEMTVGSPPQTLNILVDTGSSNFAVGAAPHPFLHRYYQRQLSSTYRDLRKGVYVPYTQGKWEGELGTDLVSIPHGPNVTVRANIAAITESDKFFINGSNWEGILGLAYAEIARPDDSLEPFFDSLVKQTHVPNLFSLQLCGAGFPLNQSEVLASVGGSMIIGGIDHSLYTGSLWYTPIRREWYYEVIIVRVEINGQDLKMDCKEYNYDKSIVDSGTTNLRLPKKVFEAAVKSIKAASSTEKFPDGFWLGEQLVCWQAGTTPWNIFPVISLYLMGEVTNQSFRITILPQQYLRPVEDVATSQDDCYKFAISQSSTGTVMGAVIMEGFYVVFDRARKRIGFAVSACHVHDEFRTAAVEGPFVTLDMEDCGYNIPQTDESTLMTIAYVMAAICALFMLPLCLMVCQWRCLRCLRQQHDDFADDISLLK

Series [5] addresses T1, Cholinesterase (Homo sapiens, UniProt P06276). Nature of the series: Inhibition of human serum BChE using butyrylthiocholineiodide as substrate preincubated for 20 mins followed by substrate addition by Ellman's method. Format: cell-free. In short, it runs like this:
as §1

Series [6] deals with Beta-secretase 1 (Homo sapiens) (UniProt P56817). In words: Inhibition of recombinant human BACE-1 at 5 uM using methoxycoumarin-Ser-Glu-Val-Asn-Leu-Asp-Ala-Glu-Phe-Lys-dinitrophenyl as substrate preincubated for 1 hr followed by substrate addition and measured after 15 mins by fluorescence based assay relative to control. The settings on record: time 75.0 min.
For series [7], the target named is Acetylcholinesterase (Electrophorus electricus) (UniProt O42275). Nature of the series: Displacement of propidium iodide from PAS-region of electric eel AChE assessed as decrease in fluorescence intensity at 4 to 92 uM by spectrofluorimetric analysis relative to control. On the set-up: scale not given: the % may be the effect or the level left. The settings on record: dose 4-92 µM. Summed up:
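Back-titration fluorescence assay using electric eel AChE (type VI-S). Inhibitor was added in successive aliquots from a MeOH stock. Emission was read at 602 nm with excitation at 535 nm, after subtracting blanks. […] Three independent experiments.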

For series [8], the target named is T1, Cholinesterase. In words: Inhibition of human serum BChE at 100 uM using butyrylthiocholineiodide as substrate preincubated for 20 mins followed by substrate addition by Ellman's method relative to control. It counts as cell-free. For orientation: DTNB colorimetry detects thiols as they appear.
Series [9] can be described thus: Drug concentration in wild type C57BL6 mouse brain at 2 mg/kg, ip thrice a week for 2 weeks observed after 4 hrs post last dose by HPLC/MS/MS analysis. Conditions: in vivo.
A short description of series [10]: Drug concentration in wild type C57BL6 mouse plasma at 2 mg/kg, ip thrice a week for 2 weeks observed after 4 hrs post last dose by HPLC/MS/MS analysis. The settings on record: in vivo.

pIC50: −log10 of the molar value. Calls of active or inactive are those of the source.

T1 sequence (P06276 whole entry): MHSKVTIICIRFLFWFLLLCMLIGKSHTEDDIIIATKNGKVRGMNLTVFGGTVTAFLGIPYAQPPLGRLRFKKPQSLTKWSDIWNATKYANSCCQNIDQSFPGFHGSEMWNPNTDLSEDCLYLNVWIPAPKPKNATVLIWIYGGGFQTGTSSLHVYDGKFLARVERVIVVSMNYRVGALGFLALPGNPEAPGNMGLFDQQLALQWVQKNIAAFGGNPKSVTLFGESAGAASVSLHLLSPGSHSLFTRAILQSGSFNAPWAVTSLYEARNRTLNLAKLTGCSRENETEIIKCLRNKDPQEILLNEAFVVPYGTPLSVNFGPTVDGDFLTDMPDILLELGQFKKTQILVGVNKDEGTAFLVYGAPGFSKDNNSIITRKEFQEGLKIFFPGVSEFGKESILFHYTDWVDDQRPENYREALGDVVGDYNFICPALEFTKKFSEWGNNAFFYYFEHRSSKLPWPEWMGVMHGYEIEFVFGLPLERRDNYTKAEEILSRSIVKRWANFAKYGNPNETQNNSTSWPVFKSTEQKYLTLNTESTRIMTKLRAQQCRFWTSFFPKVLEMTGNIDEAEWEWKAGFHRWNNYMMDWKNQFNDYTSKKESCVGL
Sequence of Acetylcholinesterase (P22303 whole entry): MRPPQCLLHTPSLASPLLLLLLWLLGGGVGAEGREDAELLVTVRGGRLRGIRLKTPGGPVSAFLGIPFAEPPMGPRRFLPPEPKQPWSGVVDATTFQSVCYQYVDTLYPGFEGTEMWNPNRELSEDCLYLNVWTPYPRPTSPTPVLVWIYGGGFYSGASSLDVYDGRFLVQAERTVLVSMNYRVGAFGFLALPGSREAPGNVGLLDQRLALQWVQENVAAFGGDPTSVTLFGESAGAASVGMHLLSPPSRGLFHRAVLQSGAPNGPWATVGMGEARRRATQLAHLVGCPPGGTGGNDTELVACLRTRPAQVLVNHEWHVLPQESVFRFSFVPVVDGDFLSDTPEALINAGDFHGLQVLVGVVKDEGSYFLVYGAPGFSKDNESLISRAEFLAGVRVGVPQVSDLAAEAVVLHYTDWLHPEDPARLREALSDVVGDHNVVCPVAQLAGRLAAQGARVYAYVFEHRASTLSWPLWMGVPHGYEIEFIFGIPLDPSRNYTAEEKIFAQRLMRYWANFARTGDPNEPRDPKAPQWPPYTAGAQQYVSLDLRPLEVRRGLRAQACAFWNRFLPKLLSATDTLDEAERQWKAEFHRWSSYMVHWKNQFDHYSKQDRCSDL
Sequence of Acetylcholinesterase (Electrophorus electricus) (O42275 24-633 limits assumed): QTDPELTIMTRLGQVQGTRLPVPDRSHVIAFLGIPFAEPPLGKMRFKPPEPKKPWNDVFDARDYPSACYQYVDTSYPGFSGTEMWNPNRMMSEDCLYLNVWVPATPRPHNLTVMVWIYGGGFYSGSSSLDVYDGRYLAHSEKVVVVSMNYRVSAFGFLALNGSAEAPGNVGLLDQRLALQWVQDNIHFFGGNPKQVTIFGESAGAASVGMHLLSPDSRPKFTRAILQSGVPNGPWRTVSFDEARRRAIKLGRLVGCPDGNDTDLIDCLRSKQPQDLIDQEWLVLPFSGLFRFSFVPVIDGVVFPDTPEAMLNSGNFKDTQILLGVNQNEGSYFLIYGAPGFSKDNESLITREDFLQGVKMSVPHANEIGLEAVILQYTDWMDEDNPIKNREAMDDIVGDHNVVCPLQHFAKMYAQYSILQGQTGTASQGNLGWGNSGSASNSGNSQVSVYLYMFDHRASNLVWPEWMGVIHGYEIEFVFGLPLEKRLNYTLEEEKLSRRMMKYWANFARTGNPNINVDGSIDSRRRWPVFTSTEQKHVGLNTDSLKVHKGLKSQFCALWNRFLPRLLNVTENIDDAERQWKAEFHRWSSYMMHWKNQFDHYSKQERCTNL

By pIC50 is commonly meant the negative decadic logarithm of the IC50, by convention in mol/L. A word on the inhibition: it is the relative decrease from the control value, in per cent. Regarding `COc1cc(CNC(=O)CCCC/C=C/CCCNc2c3c(nc4cc(Cl)ccc24)CC2C=C(C)CC3C2)ccc1O` (stereo unspecified), the pIC50 on Acetylcholinesterase is 8.25; in series [3], 4.26; at Cholinesterase [5], 7.27. In series [1], the Papp came to 22.3 ×10⁻⁶ cm/s. In addition, the Ratio IC50 in series [2] is 9.4. Moreover, the inhibition in series [4] is 21.6%.
For the compound `COc1cc(CNC(=O)CCCC/C=C/CNc2c3c(nc4cc(Cl)ccc24)CC2C=C(C)CC3C2)ccc1O` (stereo unspecified), the pIC50 on Acetylcholinesterase was 8.36; in series [3], 4.50; against Cholinesterase [5], 7.11. The Papp in [1] stood at 16.8 ×10⁻⁶ cm/s. Moreover, the Ratio IC50 in [2] was found to be 17.7. Also, the inhibition result in series [4] is “inactive”.
On to `CC1=CC2Cc3nc4cc(Cl)ccc4c(N)c3C(C1)C2` (stereo unspecified), for which, in series [6], the inhibition came out at 14%.
On to `COc1cc(CNC(=O)CCCCCCCCNc2c3c(nc4cc(Cl)ccc24)CC2C=C(C)CC3C2)ccc1O` (stereo unspecified), for which the pIC50 was 8.53 on Acetylcholinesterase, 4.19 in series [3] and 7.44 at Cholinesterase [5]. For the same compound, the Papp in series [1] is 21.8 ×10⁻⁶ cm/s. The Ratio IC50 in [2] came out at 12.3. Moreover, in [4], the inhibition was 23.7%.
`COc1cc(CNC(=O)CCCC/C=C/C(C)C)ccc1O` [CAPSAICIN]: the pIC50 is < 3.70 on Acetylcholinesterase and 4.30 in series [3]. For the same compound, in series [1], the Papp came to 10.3 ×10⁻⁶ cm/s. Moreover, the Activity in series [7] was 11%. In series [4], the inhibition entry is “inactive”. Moreover, the inhibition against Cholinesterase [8] turned out to be 20%.
Take `COc1cc2c(cc1OC)C(=O)C(CC1CCN(Cc3ccccc3)CC1)C2` (stereo unspecified) [DONEPEZIL]: the concentration at 336 h came to 6130 ng/g in series [9] and 6460 ng/mL in series [10].
As for `COc1cc(CNC(=O)CCCCCCCNc2c3c(nc4cc(Cl)ccc24)CC2C=C(C)CC3C2)ccc1O` (stereo unspecified), the pIC50 at Acetylcholinesterase is 8.71; in series [3], 4.15; against Cholinesterase [5], 7.29. The Papp in series [1] is 20.1 ×10⁻⁶ cm/s. The Ratio IC50 in [2] turned out to be 26.7. In addition, the inhibition in series [4] amounted to 3.6%.
For the compound `COc1cc(CNC(=O)CCCCNc2c3c(nc4cc(Cl)ccc24)CC2C=C(C)CC3C2)ccc1O` (stereo unspecified), the pIC50 is 8.26 on Acetylcholinesterase, 4.16 in series [3] and 7.28 on Cholinesterase [5]. The Papp in [1] was determined as 11.5 ×10⁻⁶ cm/s. For the same compound, the Ratio IC50 in series [2] came to 9.5. The inhibition in [4] worked out at 55.6%.
Regarding `COc1cc(CNC(=O)CCCCCNc2c3c(nc4cc(Cl)ccc24)CC2C=C(C)CC3C2)ccc1O` (stereo unspecified), the pIC50 was 8.36 on Acetylcholinesterase, 4.20 in series [3] and 7.15 against Cholinesterase [5]. In addition, the Papp in series [1] stood at 14.9 ×10⁻⁶ cm/s. Also, in [2], the Ratio IC50 came out at 16.1. Further, the inhibition in series [4] is 34.3%.
As to `COc1cc(CNC(=O)c2ccc(CNc3c4c(nc5cc(Cl)ccc35)CC3C=C(C)CC4C3)cc2)ccc1O` (stereo unspecified), the pIC50 at Acetylcholinesterase is 7.60; in series [3], 4.15; against Cholinesterase [5], 6.54. Moreover, the Papp in series [1] worked out at 14.3 ×10⁻⁶ cm/s. Besides, in series [2], the Ratio IC50 came to 11.6. The inhibition entry in [4] is “inactive”.

The values above are taken from ChEMBL document CHEMBL4706642, “Discovery of a Potent Dual Inhibitor of Acetylcholinesterase and Butyrylcholinesterase with Antioxidant Activity that Alleviates Alzheimer-like Pathology in Old APP/PS1 Mice” (J Med Chem, 2021).
